Results reported in ChEMBL document CHEMBL5058577, “EUbOPEN Chemogenomics Library 2 (Multiplex)” (2022).

Tested on: Fibroblast
Assay: Multiplex assay against human fibroblast
Format: toxicity, cell-based
In short: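 Live cells were stained at seeding with Hoechst33342, BioTracker Green Microtubule Cytoskeleton Dye, MitoTracker Red and Annexin V Alexa Fluor 680. Following compound addition, they were imaged on a CQ1 microscope at 37°C and 5% CO2 and gated by CellPathfinder machine learning into Hoechst high-intensity objects or normal cells, with normal cells split into healthy, pyknosed or fragmented nuclei and pyknosed cells into mitotic or apoptotic. Tubulin, mitochondrial-mass and membrane-permeability phenotypes are per cents of healthy-nucleus cells.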

[1] = 12 h, 1 µM, compound concentration 1 uM, replicate 1
[2] = 12 h, 1 µM, compound concentration 1 uM, replicate 2
[3] = 12 h, 10 µM, compound concentration 10 uM, replicate 1
[4] = 12 h, 10 µM, compound concentration 10 uM, replicate 2
[5] = 24 h, 1 µM, compound concentration 1 uM, replicate 1
[6] = 24 h, 1 µM, compound concentration 1 uM, replicate 2
[7] = 24 h, 10 µM, compound concentration 10 uM, replicate 1
[8] = 24 h, 10 µM, compound concentration 10 uM, replicate 2
[9] = 48 h, 1 µM, compound concentration 1 uM, replicate 1
[10] = 48 h, 1 µM, compound concentration 1 uM, replicate 2
[11] = 48 h, 10 µM, compound concentration 10 uM, replicate 1
[12] = 48 h, 10 µM, compound concentration 10 uM, replicate 2

With `CCc1cc2cc(NS(=O)(=O)c3ccc(C#N)cc3)ccc2n(CC)c1=O` the “Population Apoptotic (%)” value [1] was 42%, the “Population Fragmented Nuclei (%)” value [1] was 16% and the “Population Healthy Nuclei (%)” value [1] was 64%. For the same compound, the “Population Hoechst High Intensity Objects (%)” value [1] was 1%, the “Population Membrane Permeable-Phenotype (%)” value [1] was 1% and the “Population Mitochondria Different-Phenotype (%)” value [1] was 3%. For the same compound, the “Population Mitotic Cells (%)” value [1] was 57%, the “Population Normal (%)” value [1] was 98% and the “Population Pyknosed Nuclei (%)” value [1] was 18%. For the same compound, the “Population Tubulin-Different-Phenotype (%)” value [1] was 24%, the “Total Cell Count” value [1] was 157 and the “Population Fragmented Nuclei (%)” value [2] was 27%. For the same compound, the “Population Healthy Nuclei (%)” value [2] was 40%, the “Population Hoechst High Intensity Objects (%)” value [2] was 6% and the “Population Membrane Permeable-Phenotype (%)” value [2] was 9%. For the same compound, the “Population Mitochondria Different-Phenotype (%)” value [2] was 7%, the “Population Normal (%)” value [2] was 93% and the “Population Pyknosed Nuclei (%)” value [2] was 32%. For the same compound, the “Population Tubulin-Different-Phenotype (%)” value [2] was 39%, the “Total Cell Count” value [2] was 173 and the “Population Apoptotic (%)” value [3] was 42%. The “Population Fragmented Nuclei (%)” value [3] was 18%, the “Population Healthy Nuclei (%)” value [3] was 54% and the “Population Hoechst High Intensity Objects (%)” value [3] was 1%. For the same compound, the “Population Membrane Permeable-Phenotype (%)” value [3] was 1%, the “Population Mitochondria Different-Phenotype (%)” value [3] was 5% and the “Population Mitotic Cells (%)” value [3] was 57%. For the same compound, the “Population Normal (%)” value [3] was 98%, the “Population Pyknosed Nuclei (%)” value [3] was 26% and the “Population Tubulin-Different-Phenotype (%)” value [3] was 65%. For the same compound, the “Total Cell Count” value [3] was 133, the “Population Apoptotic (%)” value [4] was 18% and the “Population Fragmented Nuclei (%)” value [4] was 19%. For the same compound, the “Population Healthy Nuclei (%)” value [4] was 43%, the “Population Hoechst High Intensity Objects (%)” value [4] was 5% and the “Population Membrane Permeable-Phenotype (%)” value [4] was 12%. The “Population Mitochondria Different-Phenotype (%)” value [4] was 6%, the “Population Mitotic Cells (%)” value [4] was 81% and the “Population Normal (%)” value [4] was 94%. The “Population Pyknosed Nuclei (%)” value [4] was 37%, the “Population Tubulin-Different-Phenotype (%)” value [4] was 74% and the “Total Cell Count” value [4] was 153. For the same compound, the “Population Apoptotic (%)” value [5] was 53%, the “Population Fragmented Nuclei (%)” value [5] was 19% and the “Population Healthy Nuclei (%)” value [5] was 63%. The “Population Hoechst High Intensity Objects (%)” value [5] was 5%, the “Population Membrane Permeable-Phenotype (%)” value [5] was 1% and the “Population Mitochondria Different-Phenotype (%)” value [5] was 4%. For the same compound, the “Population Mitotic Cells (%)” value [5] was 46%, the “Population Normal (%)” value [5] was 94% and the “Population Pyknosed Nuclei (%)” value [5] was 17%. For the same compound, the “Population Tubulin-Different-Phenotype (%)” value [5] was 26%, the “Total Cell Count” value [5] was 157 and the “Population Apoptotic (%)” value [6] was 43%. For the same compound, the “Population Fragmented Nuclei (%)” value [6] was 26%, the “Population Healthy Nuclei (%)” value [6] was 48% and the “Population Hoechst High Intensity Objects (%)” value [6] was 6%. The “Population Membrane Permeable-Phenotype (%)” value [6] was 9%, the “Population Mitochondria Different-Phenotype (%)” value [6] was 8% and the “Population Mitotic Cells (%)” value [6] was 56%. The “Population Normal (%)” value [6] was 93%, the “Population Pyknosed Nuclei (%)” value [6] was 25% and the “Population Tubulin-Different-Phenotype (%)” value [6] was 51%. For the same compound, the “Total Cell Count” value [6] was 164, the “Population Apoptotic (%)” value [7] was 50% and the “Population Fragmented Nuclei (%)” value [7] was 19%. The “Population Healthy Nuclei (%)” value [7] was 58%, the “Population Hoechst High Intensity Objects (%)” value [7] was 2% and the “Population Membrane Permeable-Phenotype (%)” value [7] was 1%. For the same compound, the “Population Mitochondria Different-Phenotype (%)” value [7] was 6%, the “Population Mitotic Cells (%)” value [7] was 50% and the “Population Normal (%)” value [7] was 97%. For the same compound, the “Population Pyknosed Nuclei (%)” value [7] was 22%, the “Population Tubulin-Different-Phenotype (%)” value [7] was 59% and the “Total Cell Count” value [7] was 130. The “Population Apoptotic (%)” value [8] was 32%, the “Population Fragmented Nuclei (%)” value [8] was 22% and the “Population Healthy Nuclei (%)” value [8] was 38%. For the same compound, the “Population Hoechst High Intensity Objects (%)” value [8] was 9%, the “Population Membrane Permeable-Phenotype (%)” value [8] was 6% and the “Population Mitochondria Different-Phenotype (%)” value [8] was 12%. For the same compound, the “Population Mitotic Cells (%)” value [8] was 67%, the “Population Normal (%)” value [8] was 90% and the “Population Pyknosed Nuclei (%)” value [8] was 39%. The “Population Tubulin-Different-Phenotype (%)” value [8] was 72%, the “Total Cell Count” value [8] was 145 and the “Population Apoptotic (%)” value [9] was 52%. For the same compound, the “Population Fragmented Nuclei (%)” value [9] was 24%, the “Population Healthy Nuclei (%)” value [9] was 59% and the “Population Hoechst High Intensity Objects (%)” value [9] was 3%. For the same compound, the “Population Membrane Permeable-Phenotype (%)” value [9] was 0%, the “Population Mitochondria Different-Phenotype (%)” value [9] was 4% and the “Population Mitotic Cells (%)” value [9] was 47%. For the same compound, the “Population Normal (%)” value [9] was 96%, the “Population Pyknosed Nuclei (%)” value [9] was 15% and the “Population Tubulin-Different-Phenotype (%)” value [9] was 27%. For the same compound, the “Total Cell Count” value [9] was 150, the “Population Apoptotic (%)” value [10] was 37% and the “Population Fragmented Nuclei (%)” value [10] was 33%. For the same compound, the “Population Healthy Nuclei (%)” value [10] was 50%, the “Population Hoechst High Intensity Objects (%)” value [10] was 5% and the “Population Membrane Permeable-Phenotype (%)” value [10] was 12%. The “Population Mitochondria Different-Phenotype (%)” value [10] was 8%, the “Population Mitotic Cells (%)” value [10] was 62% and the “Population Normal (%)” value [10] was 94%. For the same compound, the “Population Pyknosed Nuclei (%)” value [10] was 16%, the “Population Tubulin-Different-Phenotype (%)” value [10] was 60% and the “Total Cell Count” value [10] was 156. The “Population Apoptotic (%)” value [11] was 60%, the “Population Fragmented Nuclei (%)” value [11] was 17% and the “Population Healthy Nuclei (%)” value [11] was 62%. The “Population Hoechst High Intensity Objects (%)” value [11] was 1%, the “Population Membrane Permeable-Phenotype (%)” value [11] was 1% and the “Population Mitochondria Different-Phenotype (%)” value [11] was 12%. The “Population Mitotic Cells (%)” value [11] was 40%, the “Population Normal (%)” value [11] was 98% and the “Population Pyknosed Nuclei (%)” value [11] was 19%. For the same compound, the “Population Tubulin-Different-Phenotype (%)” value [11] was 61%, the “Total Cell Count” value [11] was 129 and the “Population Fragmented Nuclei (%)” value [12] was 30%. For the same compound, the “Population Healthy Nuclei (%)” value [12] was 48%, the “Population Hoechst High Intensity Objects (%)” value [12] was 7% and the “Population Membrane Permeable-Phenotype (%)” value [12] was 18%. The “Population Mitochondria Different-Phenotype (%)” value [12] was 7%, the “Population Mitotic Cells (%)” value [12] was 39% and the “Population Normal (%)” value [12] was 92%. For the same compound, the “Population Pyknosed Nuclei (%)” value [12] was 20%, the “Population Tubulin-Different-Phenotype (%)” value [12] was 69% and the “Total Cell Count” value [12] was 145.
